In data set [1] the target is Glutamate receptor ionotropic, NMDA 2B (Homo sapiens, UniProt Q05586+Q13224). Briefly: Displacement of [3H]ifenprodil from GluN2B (unknown origin) expressed in mouse L(tk-) cell membranes co-expressing GluN1a incubated for 120 mins by scintillation counting method.
Data set [2] concerns the target T1, Sigma intracellular receptor 2 (Rattus norvegicus, UniProt Q5U3Y7).
T1 sequence (Q5U3Y7 whole entry): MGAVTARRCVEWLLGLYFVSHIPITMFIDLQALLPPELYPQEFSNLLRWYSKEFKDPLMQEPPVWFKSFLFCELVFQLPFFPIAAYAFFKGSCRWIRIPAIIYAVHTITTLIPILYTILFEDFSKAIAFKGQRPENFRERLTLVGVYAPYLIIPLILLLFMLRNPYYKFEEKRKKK
Briefly: Displacement of [3H]-Di-o-tolylguanidine from sigma-2 receptor in rat liver membranes after 120 mins by scintillation counting method. It is filed as cell membranes, Membrane.

Data set [3] deals with Sigma non-opioid intracellular receptor 1 (Cavia porcellus, UniProt Q60492). Briefly: Displacement of [3H]-(+)pentazocine from sigma-1 receptor in guinea pig brain membranes after 120 mins by scintillation counting method. The data set is classed as cell membranes, Membrane. In general terms: Displacement assays read how much labelled ligand stays bound in the presence of the test substance.
Chain of Sigma non-opioid intracellular receptor 1 (Q60492 whole entry): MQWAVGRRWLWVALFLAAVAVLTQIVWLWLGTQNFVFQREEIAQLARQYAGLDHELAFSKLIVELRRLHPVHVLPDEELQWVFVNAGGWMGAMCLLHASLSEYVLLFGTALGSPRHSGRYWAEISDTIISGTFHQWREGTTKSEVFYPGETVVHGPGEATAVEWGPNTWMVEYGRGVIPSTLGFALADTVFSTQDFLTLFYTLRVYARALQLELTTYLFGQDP

The target in data set [4] is Glutamate receptor ionotropic, NMDA 2B (Homo sapiens) (UniProt Q13224). Briefly: Displacement of [3H]ifenprodil from GluN2B (unknown origin) expressed in mouse L(tk-) cell membranes co-expressing GluN1a at 1 uM incubated for 120 mins by scintillation counting method relative to control.
Chain of Glutamate receptor ionotropic, NMDA 2B (Homo sapiens) (Q13224 27-1484 limits assumed): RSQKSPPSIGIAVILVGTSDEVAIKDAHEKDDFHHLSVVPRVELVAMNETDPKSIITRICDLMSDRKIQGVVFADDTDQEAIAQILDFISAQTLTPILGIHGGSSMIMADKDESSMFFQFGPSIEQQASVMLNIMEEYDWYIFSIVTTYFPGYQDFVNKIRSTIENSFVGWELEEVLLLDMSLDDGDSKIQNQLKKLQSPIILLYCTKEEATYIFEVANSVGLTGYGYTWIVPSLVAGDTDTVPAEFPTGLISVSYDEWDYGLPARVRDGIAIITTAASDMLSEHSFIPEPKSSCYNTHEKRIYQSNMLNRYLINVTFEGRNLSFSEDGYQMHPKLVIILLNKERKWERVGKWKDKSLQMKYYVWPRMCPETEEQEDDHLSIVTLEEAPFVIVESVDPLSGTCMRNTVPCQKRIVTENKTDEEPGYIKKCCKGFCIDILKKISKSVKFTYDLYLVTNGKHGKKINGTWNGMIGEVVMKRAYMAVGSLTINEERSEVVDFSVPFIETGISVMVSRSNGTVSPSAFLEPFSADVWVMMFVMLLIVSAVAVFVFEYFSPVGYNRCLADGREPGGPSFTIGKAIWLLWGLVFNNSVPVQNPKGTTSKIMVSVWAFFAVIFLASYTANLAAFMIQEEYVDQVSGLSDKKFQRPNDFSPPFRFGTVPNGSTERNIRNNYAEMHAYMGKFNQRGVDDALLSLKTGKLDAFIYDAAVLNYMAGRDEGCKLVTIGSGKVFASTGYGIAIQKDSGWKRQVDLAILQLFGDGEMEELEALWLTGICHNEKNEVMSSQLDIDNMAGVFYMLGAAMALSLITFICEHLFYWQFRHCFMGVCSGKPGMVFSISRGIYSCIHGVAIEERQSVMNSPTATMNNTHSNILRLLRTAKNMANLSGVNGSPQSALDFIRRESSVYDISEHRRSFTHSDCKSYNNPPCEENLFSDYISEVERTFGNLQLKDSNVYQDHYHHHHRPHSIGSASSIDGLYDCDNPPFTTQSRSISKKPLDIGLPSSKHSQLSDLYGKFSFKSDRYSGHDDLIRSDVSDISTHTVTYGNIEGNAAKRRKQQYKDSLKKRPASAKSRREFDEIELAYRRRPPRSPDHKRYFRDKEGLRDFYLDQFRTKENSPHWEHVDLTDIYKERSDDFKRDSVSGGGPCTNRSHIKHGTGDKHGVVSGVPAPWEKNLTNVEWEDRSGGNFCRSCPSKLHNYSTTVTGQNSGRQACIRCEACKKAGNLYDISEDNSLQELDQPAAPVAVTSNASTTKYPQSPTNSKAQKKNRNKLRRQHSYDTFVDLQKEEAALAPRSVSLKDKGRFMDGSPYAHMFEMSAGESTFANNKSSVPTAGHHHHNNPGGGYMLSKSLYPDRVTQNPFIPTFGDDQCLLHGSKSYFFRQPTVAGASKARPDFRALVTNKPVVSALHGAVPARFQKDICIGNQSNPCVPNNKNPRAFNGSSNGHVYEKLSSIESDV
A short description of data set [5]: Antioxidant activity assessed as ABTS radical scavenging activity incubated for 40 mins. The data set is classed as functional.
The nature of data set [6]: Antioxidant activity in pH 7.4 PBS assessed as H2O2 radical scavenging activity. It is filed as functional.
Data set [7] concerns the target T2, Sigma intracellular receptor 2 (Rattus norvegicus) (UniProt Q5U3Y7).
T2 sequence (whole entry): T1 sequence (Q5U3Y7 whole entry)
Briefly: Displacement of [3H]-Di-o-tolylguanidine from sigma-2 receptor in rat liver membranes at 1 uM after 120 mins by scintillation counting method relative to control. The data set is classed as cell membranes. Conditions: Membrane.

Data set [8] is described as follows: Cytotoxicity against human SH-SY5Y cells assessed as cell viability at 100 uM after 48 hrs by MTT assay relative to control. Particulars: read-out: Activity. It is filed as cell-based. Summed up:
(§1)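 Viability of human pancreatic carcinoma PANC1 and neuroblastoma SH-SY5Y cells, both chosen for high σ1R expression, measured by MTT assay across several test concentrations; viability expressed as percent.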
On the technique in general: Tetrazolium assays rely on reduction of a dye to a coloured formazan, in cell work by metabolically active cells.

Data set [9] can be described thus: Cytotoxicity against human PANC1 cells assessed as cell viability at 50 uM after 48 hrs by MTT assay relative to control. It is filed as cell-based. Particulars: PANC-1 cells, read-out: Activity. Summed up: as §1
Data set [10] can be described thus: Cytotoxicity against human PANC1 cells assessed as cell viability at 100 uM after 48 hrs by MTT assay relative to control. The data set is classed as cell-based. Conditions: PANC-1 cells, read-out: Activity. Summed up: as §1
Data set [11] is described as follows: Cytotoxicity against human SH-SY5Y cells assessed as cell viability at 50 uM after 48 hrs by MTT assay relative to control. Particulars: read-out: Activity. The data set is classed as cell-based. Summed up:
as §1

A further data set concerns PANC-1. Briefly: Cytotoxicity against human PANC1 cells at 12.5 to 100 uM after 48 hrs by MTT assay. Particulars: panc-1, 48 h. The data set is classed as cell-based. The procedure, abridged:
as §1

Another data set concerns SH-SY5Y. Briefly: Cytotoxicity against human SH-SY5Y cells at 12.5 to 100 uM after 48 hrs by MTT assay. The data set is classed as cell-based. The procedure, abridged: as §1

pKi: −log10 of the molar value. Values after ≈ are worked out from the molar mass of the structure shown.

Chain of Glutamate receptor ionotropic, NMDA 2B (Q13224 whole entry, one chain of several): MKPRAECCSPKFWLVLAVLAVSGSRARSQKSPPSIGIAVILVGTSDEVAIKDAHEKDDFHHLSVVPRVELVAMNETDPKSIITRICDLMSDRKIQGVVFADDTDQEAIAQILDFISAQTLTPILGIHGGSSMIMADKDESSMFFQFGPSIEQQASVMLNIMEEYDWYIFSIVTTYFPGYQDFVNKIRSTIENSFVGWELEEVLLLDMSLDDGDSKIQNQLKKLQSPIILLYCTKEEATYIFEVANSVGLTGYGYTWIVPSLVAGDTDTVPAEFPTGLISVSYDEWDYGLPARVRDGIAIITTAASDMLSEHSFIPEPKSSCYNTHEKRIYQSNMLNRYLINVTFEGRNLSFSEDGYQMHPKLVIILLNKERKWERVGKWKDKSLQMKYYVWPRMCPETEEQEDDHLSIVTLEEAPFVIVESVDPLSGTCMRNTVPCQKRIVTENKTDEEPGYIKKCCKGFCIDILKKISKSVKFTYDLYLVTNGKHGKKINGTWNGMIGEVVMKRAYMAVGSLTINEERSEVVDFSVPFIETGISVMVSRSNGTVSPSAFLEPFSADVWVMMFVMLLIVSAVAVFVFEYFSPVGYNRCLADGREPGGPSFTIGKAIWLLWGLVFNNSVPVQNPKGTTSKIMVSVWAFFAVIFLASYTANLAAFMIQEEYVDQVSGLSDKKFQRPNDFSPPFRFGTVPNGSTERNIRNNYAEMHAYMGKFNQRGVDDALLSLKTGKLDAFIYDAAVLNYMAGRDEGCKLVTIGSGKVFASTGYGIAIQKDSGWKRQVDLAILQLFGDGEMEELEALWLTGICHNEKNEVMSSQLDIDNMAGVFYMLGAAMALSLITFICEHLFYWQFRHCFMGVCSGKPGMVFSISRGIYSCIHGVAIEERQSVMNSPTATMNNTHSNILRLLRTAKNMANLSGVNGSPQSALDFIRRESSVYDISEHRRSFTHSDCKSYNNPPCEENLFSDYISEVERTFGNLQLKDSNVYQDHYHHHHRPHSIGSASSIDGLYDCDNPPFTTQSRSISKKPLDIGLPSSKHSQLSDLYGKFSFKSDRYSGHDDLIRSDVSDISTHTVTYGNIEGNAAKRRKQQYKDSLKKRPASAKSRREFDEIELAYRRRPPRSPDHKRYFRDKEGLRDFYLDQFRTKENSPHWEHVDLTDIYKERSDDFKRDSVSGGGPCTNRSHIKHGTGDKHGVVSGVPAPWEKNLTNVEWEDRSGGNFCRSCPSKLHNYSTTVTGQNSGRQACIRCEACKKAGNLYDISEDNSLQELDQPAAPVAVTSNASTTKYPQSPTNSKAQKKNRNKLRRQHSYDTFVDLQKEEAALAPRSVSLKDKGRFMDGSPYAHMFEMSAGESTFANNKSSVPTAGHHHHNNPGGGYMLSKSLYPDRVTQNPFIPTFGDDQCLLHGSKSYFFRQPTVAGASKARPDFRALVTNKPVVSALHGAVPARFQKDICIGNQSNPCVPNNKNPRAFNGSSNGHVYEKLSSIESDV

`Cc1ccc(CN2CCCN(C(=O)c3ccncc3)CC2)c(C)c1`: the pKi in data set [1] was 6.94; in [2], 5.70; in [3], 6.60.

Turning to `O=C(c1ccco1)N1CCCN(Cc2ccccc2)CC1`, the pKi in [2] was 6.25; in data set [3], 6.48. Also, the inhibition in data set [4] worked out at 1%.

On to `O=C(c1ccncc1)N1CCCN(Cc2ccccc2)CC1`, for which the pKi was 6.31 in data set [2] and 6.57 in data set [3]. In [4], this compound had an inhibition of 0%.

On to `Cc1ccc(CN2CCCN(C(=O)c3ccco3)CC2)c(C)c1`, for which the pKi in data set [2] was 5.41; in data set [3] it was 6.16. Besides, the inhibition in data set [4] stood at 0%.

With `O=C1O[C@H]([C@@H](O)CO)C(O)=C1O` [ASCORBIC ACID], the values for the IC50 in data set [5] and in [6] were 12.75 µg/mL (≈ 72.4 µM) and 19.27 µg/mL (≈ 109 µM), respectively.

Take `Cc1ccc(CN2CCCN(C(=O)c3cccs3)CC2)c(C)c1`: the pKi in data set [2] was 5.74; in data set [3], 6.47. Further, the inhibition in data set [4] was 3%.

`O=C(c1ccccc1)N1CCCN(Cc2ccccc2)CC1`: the inhibition in [7] and in [4] was 0% in each case. In data set [3], the pKi is 6.94.

Turning to `O=C(c1cccs1)N1CCCN(Cc2ccccc2)CC1`, the pKi was 6.53 in [2] and 6.83 in data set [3]. In data set [4], the inhibition amounted to 0%.

Consider `Cc1ccc(CN2CCCN(C(=O)c3ccccc3)CC2)c(C)c1`, for which the pKi in data set [1] is 6.53; in data set [2] it was 5.41; in data set [3], 6.07.

Turning to `O=C(c1ccc2ccccc2n1)N1CCCN(Cc2ccccc2)CC1`, the pKi in data set [1] was 5.82; in [2], 7.33; in data set [3], 7.72. For the same compound, the IC50 is 14.26 µg/mL (≈ 41.3 µM) in [5] and 20.35 µg/mL (≈ 58.9 µM) in data set [6].

As for `O=C(c1cc2ccccc2o1)N1CCCN(Cc2ccccc2)CC1`, the viability at 48 h, 100 µM in data set [8] was found to be 98%; in [10] it was 127%. The viability at 48 h, 50 µM turned out to be 196% in [9] and 127% in data set [11]. Also, the pKi was 5.80 in data set [1], 7.33 in data set [2] and 8.10 in data set [3]. In addition, the IC50 in data set [5] was 12.71 µg/mL (≈ 38 µM); in data set [6], 15.89 µg/mL (≈ 47.5 µM).

As to `O=C(c1cccc2ccccc12)N1CCCN(Cc2ccccc2)CC1`, the pKi in data set [2] is 6.73; in data set [3], 7.39. The compound also yielded an inhibition in data set [4] of 9%.

Consider `Cc1ccc(CN2CCCN(C(=O)c3ccc4ccccc4n3)CC2)c(C)c1`, for which the pKi in [1] was 6.97; in data set [2] it was 7.46; in data set [3] it was 7.54. In addition, the values for the IC50 in [5] and in data set [6] were 9.43 µg/mL (≈ 25.2 µM) and 17.44 µg/mL (≈ 46.7 µM), respectively. Further, in data set [10], the viability at 48 h, 100 µM amounted to 51%.

For `Cc1ccc(CN2CCCN(C(=O)c3cc4ccccc4o3)CC2)c(C)c1`, the Activity result in the data set on PANC-1 and with SH-SY5Y was “Non-Toxic” throughout. Also, the pKi in data set [1] is 7.23; in [2] it was 7.55; in data set [3], 7.70. Besides, the 50% inhibitory concentration (IC50) is 10.05 µg/mL (≈ 27.7 µM) in data set [5] and 18.56 µg/mL (≈ 51.2 µM) in data set [6].

Turning to `Cc1c(C)c2c(c(C)c1O)CCC(C)(C(=O)O)O2` (stereo unspecified) [TROLOX], the values for the 50% inhibitory concentration (IC50) in [5] and in data set [6] were 18.73 µg/mL (≈ 74.8 µM) and 20.38 µg/mL (≈ 81.4 µM), respectively.

With `Cc1ccc(CN2CCCN(C(=O)c3cccc4ccccc34)CC2)c(C)c1`, the pKi is 7.10 in [1], 6.99 in [2] and 7.15 in data set [3].

By pKi is commonly meant the negative decadic logarithm of the Ki, by convention in mol/L. A higher pKi goes with a low Ki. For orientation: inhibition means the percentage by which the read-out fell short of the control. By IC50 is commonly meant the concentration that inhibits the measured activity by half.

The record behind these values is ChEMBL document CHEMBL4613279, “Synthesis, Cytotoxicity Evaluation, and Computational Insights of Novel 1,4-Diazepane-Based Sigma Ligands” (ACS Med Chem Lett, 2020).
